pIC50: −log10 of the molar value. In brackets after ≈: the same amount, converted by molar mass.
Experiments:
[1] = target: Type 1 fimbrin D-mannose specific adhesin (Escherichia coli K-12, UniProt P08191); test: (§1) Antagonist activity at Escherichia coli recombinant C-terminal 6His-tagged FimH-CRD with a C-terminal thrombin cleavage site expressed in Escherichia coli HM125 assessed as inhibition of streptavidin-horseradish peroxidase conjugated TM-PAA polymer binding after 3 hrs by spectrophotometry
Outline: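 Plates coated overnight at 4 °C with 10 µg/mL FimH-CRD-Th-6His in 20 mM HEPES, 150 mM NaCl, 1 mM CaCl2, pH 7.4, then blocked with 3% BSA for 2 h at 4 °C. Fourfold serial dilutions in buffer with 5% DMSO plus 0.5 µg/mL streptavidin-peroxidase TM-PAA polymer, 3 h at 25 °C. ABTS for 4 min, stopped with oxalic acid, OD 415 nm. Duplicates, repeated at least twice; n-heptyl α-D-mannoside on each plate; IC50 from curve fit.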

Escherichia coli = test: Ratio of compound IC50 to n-heptyl alpha-D-mannopyranoside IC50 for Escherichia coli […] FimH assessed as disaggregation of microorganism from guinea pig erythrocytes measured for 1400 secs by aggregometry
[2] = Octanol-phosphate buffer distribution coefficient, log D of the compound at pH 7.4 after 2 hrs by shake flask method using LC-MS analysis; assay type: physicochemical
Outline: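 Miniaturized shake flask. Phosphate buffer (0.1 M, pH 7.4) and 1-octanol mutually saturated. Analyte at 1 µM in buffer, overlaid with octanol at two volume ratios chosen by ALOGPS-predicted logP, three determinations per ratio.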

[3] = Thermodynamic solubility of the compound at pH 6.5 after 24 hrs by shake flask method using LC-MS analysis; assay type: physicochemical; conditions: buffer, read-out: Therm_solubility
Outline: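 1 mg solid shaken in 250 µL 50 mM phosphate buffer, pH 6.5: sonicated 15 min, shaken at 600 rpm and 25 °C for 2 h, then left 24 h. pH measured, then filtered by centrifugation. Filtrate diluted and quantified by LC-MS against a six-point calibration from 0.1 to 10 µg/mL.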

[4] = Permeability of the compound assessed as membrane retention at pH 5 to 7.4 after 16 hrs by PAMPA assay; assay type: ADME; conditions: pH 5, 16 h
Outline: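 PAMPA sandwich: donor wells with compound solution, acceptor filter impregnated with GIT-0 lipid and filled with acceptor sink buffer. Incubated undisturbed for 16 h. Donor and acceptor samples quantified by UV spectroscopy and LC-MS; log Pe and membrane retention calculated from these.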

[5] = target: Type 1 fimbrin D-mannose specific adhesin (Escherichia coli K-12) (UniProt P08191); test: as §1, with “Ratio of compound IC50 to n-heptyl alpha-D-mannopyranoside IC50 for” for “Antagonist activity at”
Outline: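 FimH-CRD-Th-6His from E. coli HM125, purified on Ni-NTA, coated at 10 µg/mL in assay buffer (20 mM HEPES, 150 mM NaCl, 1 mM CaCl2, pH 7.4) overnight at 4 °C. Wells blocked with 3% BSA for 2 h at 4 °C. Four-fold serial dilutions of compound in buffer with 5% DMSO were added with streptavidin-peroxidase-coupled TM-PAA polymer (0.5 µg/mL). Plates were incubated 3 h at 25 °C, 350 rpm. ABTS was developed 4 min, stopped with 2% oxalic acid, and read at 415 nm. Each compound was run in duplicate and repeated at least twice. IC50 is the concentration that halves maximal specific TM-PAA binding. rIC50 is compound IC50 divided by the IC50 of n-heptyl α-D-mannopyranoside run on the same plate.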

[6] = Antagonist activity at Escherichia coli […] FimH assessed as disaggregation of microorganism from guinea pig erythrocytes measured for 1400 secs by aggregometry; assay type: functional; conditions: for pIC50: read-out: IC50
Outline: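 E. coli UTI89 and guinea pig erythrocytes (separated on Histopaque), each adjusted to OD600 of 4 (1.9 × 10⁸ CFU/mL and 2.2 × 10⁶ cells/mL). Aggregation read as optical density at 740 nm, 37 °C, stirring at 1000 rpm. Instrument calibrated with protein-poor plasma in PBS as 100% and protein-rich plasma with erythrocytes as 0%. Triplicates; IC50 from area under the disaggregation curve.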

Sequence of Type 1 fimbrin D-mannose specific adhesin (Escherichia coli K-12) (P08191 whole entry): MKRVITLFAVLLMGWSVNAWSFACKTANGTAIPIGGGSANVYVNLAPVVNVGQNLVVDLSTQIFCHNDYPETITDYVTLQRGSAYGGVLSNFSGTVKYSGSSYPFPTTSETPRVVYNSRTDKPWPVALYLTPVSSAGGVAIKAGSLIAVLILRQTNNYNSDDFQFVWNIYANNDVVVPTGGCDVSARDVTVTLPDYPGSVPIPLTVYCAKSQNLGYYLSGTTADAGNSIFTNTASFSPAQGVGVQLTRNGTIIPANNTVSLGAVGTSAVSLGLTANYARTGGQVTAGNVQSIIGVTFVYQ
Sequence of Type 1 fimbrin D-mannose specific adhesin (P08191 whole entry): as above

SMILES | pIC50 [1] | Ratio IC50 (Escherichia coli) | logD at 2 h [2] | solubility thermodynamic at 24 h [3] [µg/mL] | R% [4] | Ratio IC50 [5] | pIC50 [6] | IC50 [6]
OC[C@H]1O[C@H](OCCc2cn(-c3ccc(F)cc3)nn2)[C@@H](O)[C@@H](O)[C@@H]1O | 6.71 | 2.8 | -0.21 | > 3000 | 4% | 3 | 3.67 | –
OC[C@H]1O[C@H](n2cc(COc3ccccc3)nn2)[C@@H](O)[C@@H](O)[C@@H]1O | 6.31 | – | -0.18 | > 3000 | 5.5% | 7.5 | – | –
CO[C@H]1O[C@H](CO)[C@@H](O)[C@H](O)[C@@H]1O | 5.72 | – | – | – | – | 29 | – | –
COc1ccc(-n2cc(CO[C@H]3O[C@H](CO)[C@@H](O)[C@H](O)[C@@H]3O)nn2)cc1 | 6.79 | – | -0.05 | 2600 (≈ 7.08 mM) | 7.9% | 2.5 | – | –
OC[C@H]1O[C@H](n2cc(-c3cccc(Cl)c3)nn2)[C@@H](O)[C@@H](O)[C@@H]1O | 6.48 | – | 1.22 | 705 (≈ 2.06 mM) | 13.2% | 5.1 | – | –
O=[N+]([O-])c1ccc(-n2cc(CCO[C@H]3O[C@H](CO)[C@@H](O)[C@H](O)[C@@H]3O)nn2)cc1 | 6.95 | – | -0.3 | > 3000 | 2.9% | 1.7 | – | –
COc1ccc(Cn2cc(CO[C@H]3O[C@H](CO)[C@@H](O)[C@H](O)[C@@H]3O)nn2)cc1 | 6.29 | – | -0.4 | > 3000 | 3.1% | 7.8 | – | –
OC[C@H]1O[C@H](Cn2cc(-c3cccnc3)nn2)[C@@H](O)[C@@H](O)[C@@H]1O | 6.48 | – | < -1.5 | 1880 (≈ 5.82 mM) | impermeable | 5.1 | – | Not Active
OC[C@H]1O[C@H](n2cc(-c3ccccc3)nn2)[C@@H](O)[C@@H](O)[C@@H]1O | – | – | 0.21 | > 3000 | 6.4% | 3.8 | – | –
O=C([O-])c1cccc(-n2cc(CO[C@H]3O[C@H](CO)[C@@H](O)[C@H](O)[C@@H]3O)nn2)c1.[Na+] | 6.53 | – | – | > 3000 | – | 4.5 | – | –
OC[C@H]1O[C@H](Cn2cc(COc3ccccc3)nn2)[C@@H](O)[C@@H](O)[C@@H]1O | 6.49 | – | -0.83 | – | impermeable | 5 | – | –
OC[C@H]1O[C@H](Cn2cc(-c3cccc(Cl)c3)nn2)[C@@H](O)[C@@H](O)[C@@H]1O | 6.19 | – | 0.68 | > 3000 | impermeable | 9.7 | – | –
COc1cccc(Cn2cc(CO[C@H]3O[C@H](CO)[C@@H](O)[C@H](O)[C@@H]3O)nn2)c1 | 6.34 | – | -0.38 | > 3000 | 4% | 6.9 | – | –

Next, values leading:

pIC50 [1] | Ratio IC50 (Escherichia coli) | logD at 2 h [2] | solubility thermodynamic at 24 h [3] [µg/mL] | R% [4] | Ratio IC50 [5] | pIC50 [6] | IC50 [6] | SMILES
7.18 | 1 | 1.65 | > 3000 | 21% | – | – | – | CCCCCCCO[C@H]1O[C@H](CO)[C@@H](O)[C@H](O)[C@@H]1O
6.64 | – | < -1 | > 3000 | 11.8% | 3.5 | – | – | COc1cccc(Cn2cc(CCO[C@H]3O[C@H](CO)[C@@H](O)[C@H](O)[C@@H]3O)nn2)c1
6.18 | – | -0.33 | > 3000 | 3% | 10.2 | – | – | OC[C@H]1O[C@H](OCc2cn(Cc3ccccc3)nn2)[C@@H](O)[C@@H](O)[C@@H]1O
– | – | -0.16 | 2600 (≈ 6.8 mM) | 4.9% | 6.1 | – | – | O=[N+]([O-])c1ccc(-n2cc(CO[C@H]3O[C@H](CO)[C@@H](O)[C@H](O)[C@@H]3O)nn2)cc1
6.25 | – | -0.36 | > 3000 | 7.8% | 8.5 | – | – | OC[C@H]1O[C@H](Cn2cc(-c3ccccc3)nn2)[C@@H](O)[C@@H](O)[C@@H]1O
6.61 | 3.7 | 0.91 | 445 (≈ 1.38 mM) | 11.5% | 3.8 | 3.54 | – | Cc1ccc(-c2cn([C@H]3O[C@H](CO)[C@@H](O)[C@H](O)[C@@H]3O)nn2)cc1
6.25 | – | 0.23 | 1490 (≈ 4.44 mM) | 6.3% | 8.6 | – | – | Cc1ccc(-c2cn(C[C@H]3O[C@H](CO)[C@@H](O)[C@H](O)[C@@H]3O)nn2)cc1
6.67 | – | -1.04 | 1380 (≈ 4.47 mM) | 10.3% | 3.3 | – | – | OC[C@H]1O[C@H](n2cc(-c3cccnc3)nn2)[C@@H](O)[C@@H](O)[C@@H]1O
6.71 | – | 1.07 | 525 (≈ 1.35 mM) | impermeable | 3 | – | Not Active | OC[C@H]1O[C@H](Cn2cc(-c3ccc(C(F)(F)F)cc3)nn2)[C@@H](O)[C@@H](O)[C@@H]1O
7.15 | – | 0.24 | > 3000 | 9.2% | 1.1 | – | Not Active | OC[C@H]1O[C@H](OCc2cn(-c3ccncc3)nn2)[C@@H](O)[C@@H](O)[C@@H]1O
6.46 | – | 0.18 | > 3000 | 5.4% | 5.3 | – | – | OC[C@H]1O[C@H](OCc2cn(-c3cccc(F)c3)nn2)[C@@H](O)[C@@H](O)[C@@H]1O
6.77 | – | – | > 3000 | – | 2.6 | – | – | O=C([O-])c1cncc(-n2cc(CO[C@H]3O[C@H](CO)[C@@H](O)[C@H](O)[C@@H]3O)nn2)c1.[Na+]
6.38 | 3.9 | 0.2 | > 2000 | 4% | 6.4 | 3.52 | – | Nc1ccc(-n2cc(CO[C@H]3O[C@H](CO)[C@@H](O)[C@H](O)[C@@H]3O)nn2)cc1
6.82 | 3.6 | < -1.5 | > 3000 | 4.3% | 2.3 | 3.56 | – | OC[C@H]1O[C@H](OCCc2cn(-c3ccncc3)nn2)[C@@H](O)[C@@H](O)[C@@H]1O
6.11 | – | -0.15 | > 3000 | 4.6% | 11.9 | – | – | OC[C@H]1O[C@H](OCc2cn(-c3ccc(F)cc3)nn2)[C@@H](O)[C@@H](O)[C@@H]1O
6.68 | – | – | > 3000 | – | 3.2 | – | – | O=C([O-])c1ccc(-n2cc(CO[C@H]3O[C@H](CO)[C@@H](O)[C@H](O)[C@@H]3O)nn2)cc1.[Na+]
6.87 | – | 0.07 | > 3000 | 9.8% | 2.1 | – | – | OC[C@H]1O[C@H](OCc2cn(C34CC5CC(CC(C5)C3)C4)nn2)[C@@H](O)[C@@H](O)[C@@H]1O
6.84 | 3.2 | 1.45 | 159 (≈ 0.424 mM) | 17.2% | 2.2 | 3.60 | – | OC[C@H]1O[C@H](n2cc(-c3ccc(C(F)(F)F)cc3)nn2)[C@@H](O)[C@@H](O)[C@@H]1O

Reference: ChEMBL document CHEMBL1914456, “Design, synthesis and biological evaluation of mannosyl triazoles as FimH antagonists” (Bioorg Med Chem, 2011)
